From ChEMBL document CHEMBL1212721, “Mechanistic and structural insights into the proteolytic activation of Vibrio cholerae MARTX toxin” (Nat Chem Biol, 2009)
Calls of active or inactive are those of the source. The calls are words filed in the database; no cut-off is given here.

How the values were obtained:
Vibrio cholerae [1] = experiment: Inhibition of Vibrio cholerae recombinant MARTX toxin (3391-3650) cysteine protease domain autoprocessing assessed as reduction of GTPgamma-S-induced activation of protease activity at 100 uM after 15 mins by Coomassie staining based SDS-PAGE method
Procedure, shortened: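 His6-tagged CPD (aa 3391–3650, 1 µM) in 60 mM NaCl, 20 mM Tris pH 7.5, 250 mM sucrose was preincubated with 100 µM inhibitor (30 min at room temperature per Methods; 15 min per legend). GTPγS was then added to 200 µM final to trigger autoprocessing, 2 h at 37°C. Read-out was 15% SDS-PAGE with Coomassie staining. Screen run in triplicate; hits confirmed in a secondary screen.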

Vibrio cholerae [2] = experiment: Inhibition of Vibrio cholerae recombinant MARTX toxin (3391-3650) cysteine protease domain autoprocessing assessed as concentration of InsP6 required to activate half maximal cleavage of the enzyme at 10 uM by Coomassie staining based SDS-PAGE method
Procedure, shortened: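 N-terminally His6-tagged CPD (aa 3391–3650, 1 µM) in 60 mM NaCl, 20 mM Tris pH 7.5, 250 mM sucrose was pretreated with 10 µM inhibitor for 30 min at room temperature. InsP6 was added across a concentration range, followed by 1 h at 37°C. Samples were run on SDS-PAGE with Coomassie staining and densitometry. Cleaved/total fraction was plotted against InsP6 and fitted with a Michaelis-Menten function to give AC50(I). Triplicates.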

HFF [3] = experiment: Inhibition of Vibrio cholerae MARTX toxin cysteine protease domain autoprocessing assessed as assessed as reduction in actin cross linking in HFF cells at 50 uM pretreated for 15 before Vibrio cholerae supernatants addition by Western blot; format: cell-based
Vibrio cholerae [4] = experiment: Inhibition of MARTX toxin cysteine protease domain autoprocessing in wild type Vibrio cholerae by Western blot
Procedure, shortened: (§1)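 Culture supernatants were TCA-precipitated and resolved by SDS-PAGE. Western blot with a polyclonal anti-CPD antibody read out MARTX_Vc processing, seen as accumulation of unprocessed toxin (~460 kDa) compared with untreated wild-type supernatants.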

Vibrio cholerae [5] = experiment: Inhibition of MARTX toxin cysteine protease domain autoprocessing at Leu3441 residue in wild type Vibrio cholerae at 100 uM by Western blot; procedure, shortened: as §1
Vibrio cholerae [6] = experiment: Inhibition of MARTX toxin cysteine protease domain autoprocessing at Leu3099 residue in wild type Vibrio cholerae at >50 uM by Western blot; procedure, shortened: as §1
HFF [7] = experiment: Inhibition of MARTX toxin cysteine protease domain autoprocessing in Vibrio cholerae assessed as assessed as reduction in actin cross linking in HFF cells exposed to Vibrio cholerae supernatants pretreated at 50 uM for 15 mins by Western blot; format: cell-based

| SMILES | inhibition (Vibrio cholerae [1]) | Activity (Vibrio cholerae [2]) | inhibition (HFF [3]) | inhibition (Vibrio cholerae [4]) | inhibition (Vibrio cholerae [5]) | inhibition (Vibrio cholerae [6]) | inhibition (HFF [7]) |
| --- | --- | --- | --- | --- | --- | --- | --- |
| CCOC(=O)[C@H]1O[C@@H]1C(=O)N(CC(C)C)NC(=O)[C@H](CC(C)C)NC(=O)[C@H](CC(C)C)NC(=O)OCc1ccccc1 (stereo in doubt; 9) | Active | 74 nM | – | – | – | – | – |
| CCOC(=O)[C@H]1O[C@@H]1C(=O)N(CC(C)C)NC(=O)[C@H](CC(C)C)NC(=O)OCc1ccccc1 | Active | 11 nM | – | – | – | – | – |
| CCOC(=O)[C@@H]1O[C@H]1C(=O)N(CC(C)C)NC(=O)[C@H](CC(C)C)NC(=O)[C@H](CC(C)C)NC(=O)OCc1ccccc1 | Active | 5.2 nM | – | – | – | – | – |
| CCOC(=O)[C@H]1O[C@@H]1C(=O)N(CC(C)C)NC(=O)[C@H](CC(C)C)NC(C)=O | Active | 21 nM | – | – | – | – | – |
| CCOC(=O)[C@H]1O[C@@H]1C(=O)N(CC(C)C)NC(=O)[C@H](CC(C)C)NC(=O)[C@H](CC(C)C)NC(=O)OCc1ccccc1 (stereo in doubt; 7) | Active | 457 nM | Active | Dose-dependent effect | inactive | Active | Active |
| Cc1cccc(C)c1C(=O)OCC(=O)[C@H](CC(C)C)NC(=O)[C@H](C)NC(=O)OCc1ccccc1 | Active | 187 nM | – | – | – | – | – |
| Cc1cccc(C)c1C(=O)OCC(=O)[C@H](CC(C)C)NC(=O)[C@H](C)NC(=O)[C@H](CCC(=O)O)NC(=O)OCc1ccccc1 | Active | 529 nM | inactive | Dose-dependent effect | inactive | Active | Active |
| Cc1cccc(C)c1C(=O)OCC(=O)[C@H](CC(C)C)NC(=O)[C@H](C)NC(=O)[C@H](CCC(=O)O)NC(=O)[C@H](CCCCN)NC(=O)OCc1ccccc1 | Active | 290 nM | – | – | – | – | – |
| CCOC(=O)[C@@H]1O[C@H]1C(=O)N(CC(C)C)NC(=O)OCc1ccccc1 (relative stereo) | Active | 1.1 nM | – | – | – | – | – |
| CC(C)C[C@H](NC(=O)OCc1ccccc1)C(=O)N[C@@H](CC(C)C)C(=O)NN(CC(C)C)C(=O)[C@H]1O[C@@H]1C(=O)O | Active | 158 nM | – | – | – | – | – |
